Assay results taken from ChEMBL document CHEMBL1122479, “Nucleic acid related compounds. 40. Synthesis and biological activities of 5-alkynyluracil nucleosides” (1983).
Converted amounts (≈) assume the structure as drawn.

Columns and labels:
Type in all cases: functional
PRK [1] = assay: Concentration required to reduce Herpes simplex virus type 1 induced cytopathogenicity in primary rabbit kidney (PRK) cell cultures; details: Human alphaherpesvirus 1, PRK; read-out: ID50 (the source's name)
PRK [2] = assay: Concentration required to reduce Vaccinia virus induced cytopathogenicity in primary rabbit kidney (PRK) cell cultures; details: Orthopoxvirus vaccinia, read-out: ID50 (the source's name)
PRK [3] = assay: Inhibitory activity against incorporation of deoxy-[methyl.3H-]-thymidine (dThd) into the DNA of uninfected primary rabbit kidney (PRK) cell cultures; details: Oryctolagus cuniculus, read-out: ID50 (the source's name)
Method in brief: (§1)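 Uninfected primary rabbit kidney cells were used as a cytotoxicity measure. Incorporation of [methyl-3H]dThd or [1',2'-3H]dUrd into cellular DNA was followed with compound present.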

L1210 [4] = assay: Concentration required to reduce leukemia L1210 cell growth […]; details: Mus musculus, read-out: ID50 (the source's name)
PRK [5] = assay: Inhibitory activity against incorporation of deoxy-[1',2'-3H]uridine (dUrd) into the DNA of uninfected primary rabbit kidney (PRK) cell cultures; details: Oryctolagus cuniculus, read-out: ID50 (the source's name); method in brief: as §1
PRK [6] = assay: Concentration required to reduce Herpes simplex virus type 2 induced cytopathogenicity in primary rabbit kidney (PRK) cell cultures; details: Human alphaherpesvirus 2, PRK; read-out: ID50 (the source's name)
L1210 [7] = assay: Inhibitory activity against incorporation of deoxy-[methyl.3H-]-thymidine (dThd) into the DNA of murine leukemia L1210 cell cultures; details: Mus musculus, read-out: ID50 (the source's name)

| SMILES | IC50 (PRK [1]) [µg/mL] | IC50 (PRK [2]) [µg/mL] | IC50 (PRK [3]) [µg/mL] | IC50 (L1210 [4]) [µg/mL] | IC50 (PRK [5]) [µg/mL] | IC50 (PRK [6]) [µg/mL] | IC50 (L1210 [7]) [µg/mL] |
| --- | --- | --- | --- | --- | --- | --- | --- |
| CCC#Cc1cn([C@H]2C[C@H](O)[C@@H](CO)O2)c(=O)[nH]c1=O | 4 (≈ 14.3 µM) | 7 (≈ 25 µM) | 13 (≈ 46.4 µM) | > 1000 | 2 (≈ 7.14 µM) | 32 (≈ 114 µM) |  |
| CCC#Cc1cn(C2O[C@H](CO)[C@@H](O)[C@@H]2O)c(=O)[nH]c1=O (some centres not stated) | 200 (≈ 675 µM) | > 400 | 120 (≈ 405 µM) | > 1000 | 215 (≈ 726 µM) | > 400 | > 1000 |
| CCCCCC#Cc1cn([C@H]2C[C@H](O)[C@@H](CO)O2)c(=O)[nH]c1=O | > 400 | 70 (≈ 217 µM) | 9 (≈ 27.9 µM) | 219 (≈ 679 µM) | 33 (≈ 102 µM) | > 400 | 45 (≈ 140 µM) |
| O=c1[nH]c(=O)n([C@H]2C[C@H](O)[C@@H](CO)O2)cc1C#CCO | 36 (≈ 128 µM) | 10 (≈ 35.4 µM) | 68 (≈ 241 µM) | > 1000 | 8 (≈ 28.3 µM) | 37 (≈ 131 µM) |  |
| CC#Cc1cn(C2O[C@H](CO)[C@@H](O)[C@@H]2O)c(=O)[nH]c1=O (some centres not stated) | 20 (≈ 70.9 µM) | 200 (≈ 709 µM) | 92 (≈ 326 µM) | 36 (≈ 128 µM) | > 100 | 50 (≈ 177 µM) | > 1000 |
| CC(C)(C)C#Cc1cn([C@H]2C[C@H](O)[C@@H](CO)O2)c(=O)[nH]c1=O | 4 (≈ 13 µM) | 7 (≈ 22.7 µM) | 6 (≈ 19.5 µM) | 287 (≈ 931 µM) | 2 (≈ 6.49 µM) | 19 (≈ 61.6 µM) |  |
| CCCC/C=C\c1cn([C@H]2C[C@H](O)[C@@H](CO)O2)c(=O)[nH]c1=O | > 400 | > 400 | 5 (≈ 16.1 µM) | 361 (≈ 1160 µM) | 34 (≈ 110 µM) | > 200 | 39 (≈ 126 µM) |
| C#Cc1cn([C@H]2C[C@H](O)[C@@H](CO)O2)c(=O)[nH]c1=O | 0.5 (≈ 1.98 µM) | 0.1 (≈ 0.396 µM) | 3 (≈ 11.9 µM) | 0.09 (≈ 0.357 µM) | 0.05 (≈ 0.198 µM) | 1 (≈ 3.96 µM) |  |
| O=c1[nH]c(=O)n([C@H]2C[C@H](O)[C@@H](CO)O2)cc1C#CCCCO | > 400 | 125 (≈ 403 µM) | > 200 | 280 (≈ 902 µM) | > 156 | > 400 |  |
| CC(C)(C)C#Cc1cn(C2O[C@H](CO)[C@@H](O)[C@H]2O)c(=O)[nH]c1=O (some centres not stated) | > 400 | > 400 | > 400 |  | > 400 | > 400 | > 1000 |
| Cc1ccc(S(=O)(=O)OCCC#Cc2cn([C@H]3C[C@H](O)[C@@H](CO)O3)c(=O)[nH]c2=O)cc1 | 33 (≈ 73.3 µM) | 10 (≈ 22.2 µM) | 13 (≈ 28.9 µM) | > 200 | 44 (≈ 97.7 µM) | 63 (≈ 140 µM) | 112 (≈ 249 µM) |
| CCCCCCc1cn([C@H]2C[C@H](O)[C@@H](CO)O2)c(=O)[nH]c1=O | 400 (≈ 1280 µM) | 300 (≈ 960 µM) | 7 (≈ 22.4 µM) | 301 (≈ 964 µM) | 52 (≈ 166 µM) | 350 (≈ 1120 µM) |  |
| CC#Cc1cn([C@H]2C[C@H](O)[C@@H](CO)O2)c(=O)[nH]c1=O | 0.3 (≈ 1.13 µM) | 0.4 (≈ 1.5 µM) | 3 (≈ 11.3 µM) | 164 (≈ 616 µM) | 0.7 (≈ 2.63 µM) | 0.7 (≈ 2.63 µM) |  |
| O=c1[nH]c(=O)n([C@H]2C[C@H](O)[C@@H](CO)O2)cc1I [IDOXURIDINE] | 0.15 (≈ 0.424 µM) | 0.2 (≈ 0.565 µM) | 1.5 (≈ 4.24 µM) | 61 (≈ 172 µM) | 0.12 (≈ 0.339 µM) | 0.3 (≈ 0.847 µM) |  |
| CCCC#Cc1cn([C@H]2C[C@H](O)[C@@H](CO)O2)c(=O)[nH]c1=O | 4 (≈ 13.6 µM) | 7 (≈ 23.8 µM) | 9 (≈ 30.6 µM) | > 1000 | 3 (≈ 10.2 µM) | 90 (≈ 306 µM) |  |
| CCCCC#Cc1cn([C@H]2C[C@H](O)[C@@H](CO)O2)c(=O)[nH]c1=O | 108 (≈ 350 µM) | 45 (≈ 146 µM) | 45 (≈ 146 µM) | 1000 (≈ 3240 µM) | 59 (≈ 191 µM) | 350 (≈ 1140 µM) | 47 (≈ 152 µM) |
| O=c1[nH]c(=O)n([C@H]2C[C@H](O)[C@@H](CO)O2)cc1C#Cc1ccccc1 | > 400 | > 400 | 23 (≈ 70.1 µM) | 494 (≈ 1500 µM) | 77 (≈ 235 µM) | > 400 | 120 (≈ 365 µM) |
| O=c1[nH]c(=O)n([C@H]2C[C@H](O)[C@@H](CO)O2)cc1C#CCCO | 18 (≈ 60.8 µM) | 10 (≈ 33.8 µM) | 73 (≈ 246 µM) | > 1000 | 13 (≈ 43.9 µM) | 47 (≈ 159 µM) |  |
| COCC#Cc1cn([C@H]2C[C@H](O)[C@@H](CO)O2)c(=O)[nH]c1=O | 1 (≈ 3.38 µM) | 2 (≈ 6.75 µM) | 16 (≈ 54 µM) | 254 (≈ 857 µM) | 2 (≈ 6.75 µM) | 2 (≈ 6.75 µM) |  |
| O=c1[nH]c(=O)n([C@H]2C[C@H](O)[C@@H](CO)O2)cc1/C=C/Br [BRIVUDINE] | 0.007 (≈ 0.021 µM) | 5 (≈ 15 µM) | 90 (≈ 270 µM) | 0.001 (≈ 0.003 µM) | 25 (≈ 75 µM) | 2.5 (≈ 7.5 µM) |  |
